Test results published in ChEMBL document CHEMBL2146464, “Structure-activity relationship study of nitrosopyrimidines acting as antifungal agents” (Bioorg Med Chem, 2012).
Values after ≈ are worked out from the molar mass of the structure shown. Active and inactive are the calls of the source. The rule behind the calls is not given here.

Legend:
Candida albicans [1] = assay: Antifungal activity against Candida albicans ATCC 10231 after 48 hrs by NCCLS broth microdilution method; type: functional; conditions: ATCC 10231, 48 h, read-out: MIC100
Outline: (§1)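 Yeast MIC by NCCLS M27-A3 broth microdilution in RPMI-1640 buffered to pH 7.0 with MOPS. Twofold dilutions of 250–0.98 µg/mL, final DMSO ≤1%. Inoculum 1–5 × 10³ CFU/mL. Incubated at 30 °C in a moist dark chamber. Read visually at 48 h. MIC100 is the lowest concentration with no visible growth versus drug-free control.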

Candida tropicalis [2] = assay: Antifungal activity against Candida tropicalis after 48 hrs by NCCLS broth microdilution method; type: functional; conditions: read-out: MIC100; outline: as §1
Cryptococcus neoformans [3] = assay: Antifungal activity against Cryptococcus neoformans ATCC 32264 after 48 hrs by NCCLS broth microdilution method; type: functional; conditions: ATCC 32264, 48 h, read-out: MIC100; outline: as §1
Candida tropicalis [4] = assay: Antifungal activity against Candida tropicalis by microplate reader analysis; type: functional
Trichophyton rubrum [5] = assay: Antifungal activity against Trichophyton rubrum CCC 110 by NCCLS broth microdilution method; type: functional; conditions: read-out: MIC100
Outline: (§2)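 MIC by broth microdilution per NCCLS M27-A3/M38-A2 in RPMI-1640 buffered to pH 7.0 with MOPS. Twofold dilutions from 250–0.98 µg/mL, final DMSO ≤1%. Inoculum 1–5 × 10³ CFU/mL. Incubated in a moist dark chamber, 30 °C for Aspergillus and 28–30 °C for dermatophytes. Read visually when control growth allowed. Endpoint is the lowest concentration giving total inhibition of visible growth (MIC100).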

[6] = tested on: Trichophyton mentagrophytes; assay: Antifungal activity against Trichophyton mentagrophytes ATCC 9972 by NCCLS broth microdilution method; type: functional; conditions: read-out: MIC100; outline: as §2
Candida albicans [7] = assay: Fungicidal activity against Candida albicans ATCC 10231 after 48 hrs by agar plate dilution method; type: functional; conditions: ATCC 10231, 48 h
Outline: (§3)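 MFC: after the microdilution MIC, material from each clear well was plated onto RPMI-1640 agar buffered with MOPS. Plates incubated at 30 °C and read after 48 h. MFC is the lowest concentration giving total inhibition of visible growth.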

Candida tropicalis [8] = assay: Fungicidal activity against Candida tropicalis after 48 hrs by agar plate dilution method; type: functional; outline: as §3
Cryptococcus neoformans [9] = assay: Fungicidal activity against Cryptococcus neoformans ATCC 32264 after 48 hrs by agar plate dilution method; type: functional; conditions: ATCC 32264, 48 h; outline: as §3
Aspergillus flavus = assay: Antifungal activity against Aspergillus flavus ATCC 9170 at 0.98 to 250 ug/mL by NCCLS broth microdilution method; type: functional, organism-based; outline: as §2
Aspergillus fumigatus = assay: Antifungal activity against Aspergillus fumigatus ATCC 26934 at 0.98 to 250 ug/mL by NCCLS broth microdilution method; type: functional, organism-based; outline: as §2
Aspergillus niger = assay: Antifungal activity against Aspergillus niger ATCC 9029 at 0.98 to 250 ug/mL by NCCLS broth microdilution method; type: functional, organism-based; outline: as §2
Nannizzia gypsea = assay: Antifungal activity against Microsporum gypseum CCC 115 at 0.98 to 250 ug/mL by NCCLS broth microdilution method; type: functional, organism-based; outline: as §2
Trichophyton rubrum [10] = assay: Fungicidal activity against Trichophyton rubrum CCC 110 at 0.98 to 250 ug/mL after 48 hrs by agar plate dilution method; type: functional, organism-based
Outline: (§4)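 Samples from each clear well of the MIC broth microdilution tray were plated onto RPMI-1640 agar buffered with MOPS. That tray had compounds twofold diluted in RPMI (pH 7.0, MOPS) from 250–0.98 µg/mL with inoculum of 1–5 × 10³ CFU/mL, incubated at 28–30 °C for dermatophytes. Plates were incubated at 30 °C and read at 48 h. MFC was taken as the lowest concentration giving total inhibition of visible growth.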

[11] = tested on: Trichophyton mentagrophytes; assay: Fungicidal activity against Trichophyton mentagrophytes ATCC 9972 at 0.98 to 250 ug/mL after 48 hrs by agar plate dilution method; type: functional, organism-based; outline: as §4
Candida albicans [12] = assay: Antifungal activity against Candida albicans ATCC 10231 assessed as growth inhibition at 250 ug/mL after 24 hrs by microplate reader analysis; type: functional; conditions: ATCC 10231, 24 h, read-out: GI
Outline: (§5)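 96-well RPMI-1640 wells with compound at final 250–0.98 µg/mL (DMSO ≤1%). Inoculum 100 µL, 1–5 × 10³ CFU/mL, 200 µL final. Each well includes growth (DMSO, no compound) and sterility controls. % inhibition = 100 − (CTW−SCW)/(GCW−SCW) × 100, run in duplicate.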

Candida tropicalis [13] = assay: Antifungal activity against Candida tropicalis assessed as growth inhibition at 250 ug/mL by microplate reader analysis; type: functional; conditions: read-out: GI
Cryptococcus neoformans [14] = assay: Antifungal activity against Cryptococcus neoformans ATCC 32264 assessed as growth inhibition at 250 ug/mL after 48 hrs by microplate reader analysis; type: functional; conditions: ATCC 32264, 48 h, read-out: GI
Outline: (§6)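 Microplate growth-inhibition assay in RPMI-1640, compound at final 250–0.98 µg/mL (DMSO ≤1%). Inoculum 1–5 × 10³ CFU/mL. Sterility and DMSO growth controls included. Percent inhibition is computed from blank-corrected OD relative to the growth control, tested in duplicate.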

Candida albicans [15] = assay: Antifungal activity against Candida albicans ATCC 10231 assessed as growth inhibition at 125 ug/mL after 24 hrs by microplate reader analysis; type: functional; conditions: ATCC 10231, 24 h, read-out: GI; outline: as §5
Candida tropicalis [16] = assay: Antifungal activity against Candida tropicalis assessed as growth inhibition at 125 ug/mL by microplate reader analysis; type: functional; conditions: read-out: GI
Cryptococcus neoformans [17] = assay: Antifungal activity against Cryptococcus neoformans ATCC 32264 assessed as growth inhibition at 125 ug/mL after 48 hrs by microplate reader analysis; type: functional; conditions: ATCC 32264, 48 h, read-out: GI; outline: as §6
Candida albicans [18] = assay: Antifungal activity against Candida albicans ATCC 10231 assessed as growth inhibition at 62.5 ug/mL after 24 hrs by microplate reader analysis; type: functional; conditions: ATCC 10231, 24 h, read-out: GI; outline: as §5
Candida tropicalis [19] = assay: Antifungal activity against Candida tropicalis assessed as growth inhibition at 62.5 ug/mL by microplate reader analysis; type: functional; conditions: read-out: GI
Cryptococcus neoformans [20] = assay: Antifungal activity against Cryptococcus neoformans ATCC 32264 assessed as growth inhibition at 62.5 ug/mL after 48 hrs by microplate reader analysis; type: functional; conditions: ATCC 32264, 48 h, read-out: GI; outline: as §6
Candida albicans [21] = assay: Antifungal activity against Candida albicans ATCC 10231 assessed as growth inhibition at 31.25 ug/mL after 24 hrs by microplate reader analysis; type: functional; conditions: ATCC 10231, 24 h, read-out: GI; outline: as §5
Candida tropicalis [22] = assay: Antifungal activity against Candida tropicalis assessed as growth inhibition at 31.25 ug/mL by microplate reader analysis; type: functional; conditions: read-out: GI
Cryptococcus neoformans [23] = assay: Antifungal activity against Cryptococcus neoformans ATCC 32264 assessed as growth inhibition at 31.25 ug/mL after 48 hrs by microplate reader analysis; type: functional; conditions: ATCC 32264, 48 h, read-out: GI; outline: as §6
Candida albicans [24] = assay: Antifungal activity against Candida albicans ATCC 10231 assessed as growth inhibition at 15.6 ug/mL after 24 hrs by microplate reader analysis; type: functional; conditions: ATCC 10231, 24 h, read-out: GI; outline: as §5
Candida tropicalis [25] = assay: Antifungal activity against Candida tropicalis assessed as growth inhibition at 15.6 ug/mL by microplate reader analysis; type: functional; conditions: read-out: GI
Cryptococcus neoformans [26] = assay: Antifungal activity against Cryptococcus neoformans ATCC 32264 assessed as growth inhibition at 15.6 ug/mL after 48 hrs by microplate reader analysis; type: functional; conditions: ATCC 32264, 48 h, read-out: GI; outline: as §6
Candida albicans [27] = assay: Antifungal activity against Candida albicans ATCC 10231 assessed as growth inhibition at 7.8 ug/mL after 24 hrs by microplate reader analysis; type: functional; conditions: ATCC 10231, 24 h, read-out: GI; outline: as §5
Candida tropicalis [28] = assay: Antifungal activity against Candida tropicalis assessed as growth inhibition at 7.8 ug/mL by microplate reader analysis; type: functional; conditions: read-out: GI
Cryptococcus neoformans [29] = assay: Antifungal activity against Cryptococcus neoformans ATCC 32264 assessed as growth inhibition at 7.8 ug/mL after 48 hrs by microplate reader analysis; type: functional; conditions: ATCC 32264, 48 h, read-out: GI; outline: as §6
Candida albicans [30] = assay: Antifungal activity against Candida albicans ATCC 10231 assessed as growth inhibition at 3.9 ug/mL after 24 hrs by microplate reader analysis; type: functional; conditions: ATCC 10231, 24 h, read-out: GI; outline: as §5
Candida tropicalis [31] = assay: Antifungal activity against Candida tropicalis assessed as growth inhibition at 3.9 ug/mL by microplate reader analysis; type: functional; conditions: read-out: GI
Cryptococcus neoformans [32] = assay: Antifungal activity against Cryptococcus neoformans ATCC 32264 assessed as growth inhibition at 3.9 ug/mL after 48 hrs by microplate reader analysis; type: functional; conditions: ATCC 32264, 48 h, read-out: GI; outline: as §6
Candida albicans [33] = assay: Antifungal activity against Candida albicans ATCC 10231 after 24 hrs by microplate reader analysis; type: functional; conditions: ATCC 10231, 24 h; outline: as §5
[34] = Acute toxicity in bony fish assessed as mortality at 35 ug/mL after 96 hrs; conditions: actinopterygii; read-out: Activity
Outline: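 Guppy (Poecilia reticulata) acute static exposure: 10 fish per concentration in 2 L wide-mouthed jars holding the test solution. Compounds were added from […] to give the final concentrations. Dead fish were counted and removed every 24 h, with general condition noted; percentage mortality was scored at 96 h. Two experiments, each in triplicate.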

Cryptococcus neoformans [35] = assay: Antifungal activity against Cryptococcus neoformans ATCC 32264 after 48 hrs by microplate reader analysis; type: functional; conditions: ATCC 32264, 48 h; outline: as §6

CCCCNc1nc(N)nc(OC)c1N=O
MIC (Candida albicans [1]): 62.5 µg/mL (≈ 277 µM)
MIC (Candida tropicalis [2]): 62.5 µg/mL (≈ 277 µM)
MIC (Cryptococcus neoformans [3]): 125 µg/mL (≈ 555 µM)
MIC50 (Candida tropicalis [4]): 7.8 µg/mL (≈ 34.6 µM)
MIC (Trichophyton rubrum [5]): 250 µg/mL (≈ 1110 µM)
MIC [6]: 250 µg/mL (≈ 1110 µM)
MFC (Candida albicans [7]): 250 µg/mL (≈ 1110 µM)
MFC (Candida tropicalis [8]): 250 µg/mL (≈ 1110 µM)
MFC (Cryptococcus neoformans [9]): 250 µg/mL (≈ 1110 µM)
Activity (Aspergillus flavus): inactive
Activity (Aspergillus fumigatus): inactive
Activity (Aspergillus niger): inactive
Activity (Nannizzia gypsea): inactive
Activity (Trichophyton rubrum [10]): inactive
Activity [11]: inactive
inhibition of growth at 250 µg/mL (Candida albicans [12]): 100%
inhibition of growth at 250 µg/mL (Candida tropicalis [13]): 100%
inhibition of growth at 250 µg/mL (Cryptococcus neoformans [14]): 100%
inhibition of growth at 125 µg/mL (Candida albicans [15]): 100%
inhibition of growth at 125 µg/mL (Candida tropicalis [16]): 100%
inhibition of growth at 125 µg/mL (Cryptococcus neoformans [17]): 100%
inhibition of growth at 62.5 µg/mL (Candida albicans [18]): 100%
inhibition of growth at 62.5 µg/mL (Candida tropicalis [19]): 100%
inhibition of growth at 62.5 µg/mL (Cryptococcus neoformans [20]): 85.5%
inhibition of growth at 31.25 µg/mL (Candida albicans [21]): 98.2%
inhibition of growth at 31.25 µg/mL (Candida tropicalis [22]): 93.2%
inhibition of growth at 31.25 µg/mL (Cryptococcus neoformans [23]): 75%
inhibition of growth at 15.6 µg/mL (Candida albicans [24]): 86.2%
inhibition of growth at 15.6 µg/mL (Candida tropicalis [25]): 85.2%
inhibition of growth at 15.6 µg/mL (Cryptococcus neoformans [26]): 63.1%
inhibition of growth at 7.8 µg/mL (Candida albicans [27]): 50.4%
inhibition of growth at 7.8 µg/mL (Candida tropicalis [28]): 57.7%
inhibition of growth at 7.8 µg/mL (Cryptococcus neoformans [29]): 52.4%
inhibition of growth at 3.9 µg/mL (Candida albicans [30]): 20%
inhibition of growth at 3.9 µg/mL (Candida tropicalis [31]): 16.3%
inhibition of growth at 3.9 µg/mL (Cryptococcus neoformans [32]): 11.3%
MIC50 (Candida albicans [33]): 7.8 µg/mL (≈ 34.6 µM)
mortality at 96 h, 35 ug/mL [34]: 0%
MIC50 (Cryptococcus neoformans [35]): 7.8 µg/mL (≈ 34.6 µM)
